Assay results reported in ChEMBL document CHEMBL3611998, “Syntheses and studies of new forms of N-sulfonyloxy β-lactams as potential antibacterial agents and β-lactamase inhibitors” (Bioorg Med Chem, 2015).
Calls of active or inactive are those of the source. No cut-off for these calls is given here.

How the values were obtained:
Pseudomonas aeruginosa [1] = test: Antimicrobial activity against wild type Pseudomonas aeruginosa K799 at 2 mM incubated for 20 hrs by agar diffusion assay; format: functional; conditions: K799, 20 h, read-out: DIZ
Outline: (§1)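 The test solution was made as 20 mM in DMSO and diluted 10-fold in MeOH to 2 mM. Overnight LB cultures were adjusted to a 0.5 McFarland standard ([…] in 0.9% saline), and 0.1 mL was seeded into 34 mL Mueller-Hinton No. 2 agar at 47–50 °C. 50 μL was placed in 9.0 mm wells. Plates were incubated at 37 °C for 20 h, and inhibition zone diameters were measured by caliper.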

Escherichia coli [2] = test: Antimicrobial activity against Escherichia coli DC0 at 2 mM incubated for 20 hrs by agar diffusion assay; format: functional; conditions: for zone of inhibition at 2000 µM: DC0, 20 h, read-out: DIZ; outline: as §1
Staphylococcus aureus [3] = test: Antimicrobial activity against Staphylococcus aureus SG511 at 2 mM incubated for 20 hrs by agar diffusion assay; format: functional; conditions: for zone of inhibition at 2000 µM: SG511, 20 h, read-out: DIZ; outline: as §1
Pseudomonas aeruginosa [4] = test: Antimicrobial activity against Pseudomonas aeruginosa K799/61 at 2 mM incubated for 20 hrs by agar diffusion assay; format: functional; conditions: K799/61, 20 h, read-out: DIZ; outline: as §1
Burkholderia dolosa = test: Antimicrobial activity against Burkholderia dolosa at 2 mM incubated for 20 hrs by agar diffusion assay; format: functional; conditions: read-out: DIZ; outline: as §1
Mycolicibacterium vaccae [5] = test: Antimicrobial activity against Mycobacterium vaccae IMET 10670 at 2 mM incubated for 48 hrs by agar diffusion assay; format: functional; conditions: for zone of inhibition at 2000 µM: IMET 10670, 48 h, read-out: DIZ
Outline: (§2)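 Seeded-agar well diffusion: 2 mM test solution (from 20 mM DMSO stock, diluted 10-fold in MeOH), 50 μL per 9.0 mm well. Inoculum was 0.1 mL of a 0.5 McFarland saline suspension ([…]) in 34 mL Mueller-Hinton No. 2 agar. Incubation was at 37 °C for 48 h, with plates photographed after 3 days. Zone diameters were measured by caliper.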

Escherichia coli [6] = test: Antimicrobial activity against Escherichia coli DC2 at 2 mM incubated for 20 hrs by agar diffusion assay; format: functional; conditions: for zone of inhibition at 2000 µM: DC2, 20 h, read-out: DIZ; outline: as §1
Acinetobacter baumannii [7] = test: Antimicrobial activity against Acinetobacter baumannii ATCC 17961 at 2 mM incubated for 20 hrs by agar diffusion assay; format: functional; conditions: for zone of inhibition at 2000 µM: ATCC 17961, 20 h, read-out: DIZ; outline: as §1
Micrococcus luteus [8] = test: Antimicrobial activity against Micrococcus luteus ATCC 10240 at 2 mM incubated for 20 hrs by agar diffusion assay; format: functional; conditions: for zone of inhibition at 2000 µM: ATCC 10240, 20 h, read-out: DIZ; outline: as §1
Bacillus spizizenii [9] = test: Antimicrobial activity against Bacillus subtilis ATCC 6633 at 2 mM incubated for 20 hrs by agar diffusion assay; format: functional; conditions: ATCC 6633, 20 h, read-out: DIZ; outline: as §1
Escherichia coli [10] = test: Antimicrobial activity against Escherichia coli DC2 assessed as very very unclear inhibition zone at 2 mM incubated for 20 hrs by agar diffusion assay; format: functional; conditions: DC2, 20 h, read-out: DIZ; outline: as §1
Micrococcus luteus [11] = test: Antimicrobial activity against Micrococcus luteus ATCC 10240 assessed as very unclear inhibition zone at 2 mM incubated for 20 hrs by agar diffusion assay; format: functional; conditions: ATCC 10240, 20 h, read-out: DIZ; outline: as §1
[12] = Inhibition of beta-lactamase OXA-48 (unknown origin) using nitrocefin substrate incubated for 10 mins
Outline: (§3)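 Enzyme was preincubated with inhibitor at rt for 10 min in 50 mM sodium phosphate pH 7 with 0.1 mg/mL BSA. Inhibitor was tested at final concentrations of 160 μM to 3 nM (1:3 series, 8 points). Nitrocefin was then added at 50 μM, and hydrolysis was followed as OD 495 nm over time.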

[13] = Inhibition of beta-lactamase NDM1 (unknown origin) using imipenem substrate incubated for 10 mins
Outline: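 NDM-1 was added as 50 μL of a 0.110 mg/mL solution and preincubated with inhibitor (final 160 μM to 3 nM, 8-point 1:3 series) for 10 min at rt. Buffer was 50 mM sodium phosphate pH 7 with 0.1 mg/mL BSA. 10 μM imipenem was then added, and its disappearance was monitored over time.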

[14] = Inhibition of beta-lactamase SHV-12 (unknown origin) using nitrocefin substrate incubated for 10 mins
Outline: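 SHV-12 was added as 50 μL of a 0.111 mg/mL solution and preincubated for 10 min at rt with inhibitor (final 160 μM to 3 nM, 1:3 dilutions). Buffer was 50 mM sodium phosphate pH 7 with 0.1 mg/mL BSA. Reaction was started with 10 μM nitrocefin and followed as OD 495 nm over time.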

Mycolicibacterium vaccae [15] = test: Antimicrobial activity against Mycobacterium vaccae IMET 10670 assessed as unclear inhibition zone at 2 mM incubated for 48 hrs by agar diffusion assay; format: functional; conditions: IMET 10670, 48 h, read-out: DIZ; outline: as §2
[16] = Inhibition of beta-lactamase AmpC (unknown origin) using nitrocefin substrate incubated for 10 mins; outline: as §3
[17] = Inhibition of beta-lactamase KPC-2 (unknown origin) using nitrocefin substrate incubated for 10 mins; outline: as §3
[18] = Inhibition of beta-lactamase PAM-2035 (unknown origin) using nitrocefin substrate incubated for 10 mins
[19] = Inhibition of beta-lactamase CTX-M-14 (unknown origin) using nitrocefin substrate incubated for 10 mins; outline: as §3
Mycolicibacterium vaccae [20] = test: Antimicrobial activity against Mycobacterium vaccae IMET 10670 assessed as very unclear inhibition zone at 2 mM incubated for 48 hrs by agar diffusion assay; format: functional; conditions: IMET 10670, 48 h, read-out: DIZ; outline: as §2
Micrococcus luteus [21] = test: Antimicrobial activity against Micrococcus luteus ATCC 10240 assessed as unclear inhibition zone at 2 mM incubated for 20 hrs by agar diffusion assay; format: functional; conditions: ATCC 10240, 20 h, read-out: DIZ; outline: as §1
Staphylococcus aureus [22] = test: Antimicrobial activity against Staphylococcus aureus SG511 assessed as unclear inhibition zone at 2 mM incubated for 20 hrs by agar diffusion assay; format: functional; conditions: SG511, 20 h, read-out: DIZ; outline: as §1
Bacillus spizizenii [23] = test: Antimicrobial activity against Bacillus subtilis ATCC 6633 assessed as unclear inhibition zone at 2 mM incubated for 20 hrs by agar diffusion assay; format: functional; conditions: ATCC 6633, 20 h, read-out: DIZ; outline: as §1
Acinetobacter baumannii [24] = test: Antimicrobial activity against Acinetobacter baumannii ATCC 17961 assessed as unclear inhibition zone at 2 mM incubated for 20 hrs by agar diffusion assay; format: functional; conditions: ATCC 17961, 20 h, read-out: DIZ; outline: as §1
Bacillus spizizenii [25] = test: Antimicrobial activity against Bacillus subtilis ATCC 6633 assessed as very unclear inhibition zone at 2 mM incubated for 20 hrs by agar diffusion assay; format: functional; conditions: ATCC 6633, 20 h, read-out: DIZ; outline: as §1
[26] = Inhibition of beta-lactamase VIM-1 (unknown origin) using nitrocefin substrate incubated for 10 mins
Staphylococcus aureus [27] = test: Antimicrobial activity against Staphylococcus aureus SG511 assessed as very unclear inhibition zone at 2 mM incubated for 20 hrs by agar diffusion assay; format: functional; conditions: SG511, 20 h, read-out: DIZ; outline: as §1

| SMILES | zone of inhibition at 2000 µM (Pseudomonas aeruginosa [1]) | zone of inhibition at 2000 µM (Escherichia coli [2]) | zone of inhibition at 2000 µM (Staphylococcus aureus [3]) | zone of inhibition at 2000 µM (Pseudomonas aeruginosa [4]) | zone of inhibition at 2000 µM (Burkholderia dolosa) | zone of inhibition at 2000 µM (Mycolicibacterium vaccae [5]) | zone of inhibition at 2000 µM (Escherichia coli [6]) | zone of inhibition at 2000 µM (Acinetobacter baumannii [7]) | zone of inhibition at 2000 µM (Micrococcus luteus [8]) | zone of inhibition at 2000 µM (Bacillus spizizenii [9]) | diameter of the inhibition zone (DIZ) (Staphylococcus aureus [3]) | zone of inhibition at 2000 µM (Escherichia coli [10]) | other results |
| --- | --- | --- | --- | --- | --- | --- | --- | --- | --- | --- | --- | --- | --- |
| Cc1ccc(S(=O)(=O)ON2C(=O)CC2Cn2cc(CNC(=O)c3ccccc3)nn2)cc1 (centres undefined) | 0 mm | 0 mm | 0 mm | 0 mm | 0 mm | 0 mm | 0 mm | 0 mm | 0 mm | 0 mm | – | – | – |
| Cc1ccc(S(=O)(=O)ON2C(=O)CC2CSC2=NCCS2)cc1 (centres undefined) | 0 mm | 0 mm | – | 0 mm | 0 mm | – | – | 0 mm | 0 mm | 0 mm | Active | 14 mm | diameter of the inhibition zone (DIZ) (Mycolicibacterium vaccae [5]): Active |
| CC(C)c1cc(C(C)C)c(S(=O)(=O)ON2C(=O)CC2CBr)c(C(C)C)c1 (centres undefined) | 0 mm | 0 mm | 0 mm | 0 mm | 0 mm | – | – | 0 mm | – | 0 mm | – | – | zone of inhibition at 2000 µM (Micrococcus luteus [11]): 19 mm; Ki [12]: > 160 µM; Ki [13]: > 160 µM; Ki [14]: > 160 µM; zone of inhibition at 2000 µM (Mycolicibacterium vaccae [15]): 14 mm; Ki [16]: > 160 µM; Ki [17]: > 160 µM; Ki [18]: > 160 µM; Ki [19]: > 160 µM; diameter of the inhibition zone (DIZ) (Escherichia coli [6]): Active |
| CN(C)c1cccc2c(S(=O)(=O)ON3C(=O)CC3CBr)cccc12 (centres undefined) | 0 mm | – | 13 mm | 0 mm | 0 mm | 16 mm | – | 0 mm | 12 mm | 0 mm | – | 14 mm | diameter of the inhibition zone (DIZ) (Escherichia coli [2]): Active |
| O=C1CC(CBr)N1OS(=O)(=O)c1ccc([N+](=O)[O-])cc1 (centres undefined) | 0 mm | 0 mm | – | 0 mm | 0 mm | 0 mm | – | 11 mm | 0 mm | 14 mm | Active | 14 mm | – |
| O=C1CC(CBr)N1OS(=O)(=O)c1cccc2ccccc12 (centres undefined) | 0 mm | 0 mm | – | 0 mm | 0 mm | – | 0 mm | 0 mm | – | 12 mm | – | – | Ki [12]: 4.67 µM; Ki [13]: > 160 µM; Ki [14]: 0.198 µM; zone of inhibition at 2000 µM (Mycolicibacterium vaccae [20]): 16 mm; Ki [16]: > 160 µM; zone of inhibition at 2000 µM (Micrococcus luteus [21]): 13.5 mm; zone of inhibition at 2000 µM (Staphylococcus aureus [22]): 14 mm; Ki [17]: > 160 µM; Ki [18]: > 160 µM; Ki [19]: > 160 µM |
| Cc1ccc(S(=O)(=O)ON2C(=O)CC2Cn2cc(CNC(=O)c3cc(C(F)(F)F)ccc3Cl)nn2)cc1 (centres undefined) | 0 mm | 0 mm | – | 0 mm | 0 mm | 0 mm | 0 mm | – | – | – | Active | – | zone of inhibition at 2000 µM (Bacillus spizizenii [23]): 13 mm; zone of inhibition at 2000 µM (Micrococcus luteus [21]): 13 mm; zone of inhibition at 2000 µM (Acinetobacter baumannii [24]): 13 mm |
| O=C1CC(CBr)N1OS(=O)(=O)c1cccs1 (centres undefined) | 0 mm | 0 mm | 0 mm | 0 mm | 0 mm | 0 mm | – | 0 mm | 0 mm | 0 mm | – | 16 mm | – |
| Cc1ccc(S(=O)(=O)ON2C(=O)CC2CBr)cc1 (centres undefined) | 0 mm | 0 mm | – | 0 mm | 0 mm | – | – | – | – | – | Active | 13 mm | zone of inhibition at 2000 µM (Mycolicibacterium vaccae [15]): 17 mm; zone of inhibition at 2000 µM (Bacillus spizizenii [25]): 11 mm; diameter of the inhibition zone (DIZ) (Acinetobacter baumannii [7]): Active; diameter of the inhibition zone (DIZ) (Micrococcus luteus [8]): Active |
| O=C1CC(CBr)N1OS(=O)(=O)c1ccc2ccccc2c1 (centres undefined) | 0 mm | 0 mm | 13 mm | 0 mm | 0 mm | 17 mm | – | 0 mm | 12 mm | 13 mm | – | 15 mm | Ki [12]: > 160 µM; Ki [13]: > 160 µM; Ki [14]: 0.19 µM; zone of inhibition at 2000 µM (Bacillus spizizenii [23]): 17 mm; Ki [16]: > 160 µM; Ki [26]: > 160 µM; Ki [17]: > 160 µM; Ki [18]: > 160 µM; Ki [19]: > 160 µM |
| COc1ccc(S(=O)(=O)ON2C(=O)CC2CBr)cc1 (centres undefined) | 0 mm | 0 mm | 0 mm | 0 mm | 0 mm | – | – | 0 mm | 0 mm | – | – | 15 mm | zone of inhibition at 2000 µM (Mycolicibacterium vaccae [15]): 17 mm; zone of inhibition at 2000 µM (Bacillus spizizenii [25]): 11 mm |
| CCOC(=O)c1cn(CC2CC(=O)N2OS(=O)(=O)c2ccc(C)cc2)nn1 (centres undefined) | 0 mm | 0 mm | 0 mm | 0 mm | 0 mm | 0 mm | 0 mm | 0 mm | 0 mm | – | – | – | zone of inhibition at 2000 µM (Bacillus spizizenii [25]): 15 mm |
| O=C1CC(CBr)N1OS(=O)(=O)c1ccc([N+](=O)[O-])cc1[N+](=O)[O-] (centres undefined) | 0 mm | 0 mm | – | 0 mm | 0 mm | 32 mm | – | 0 mm | – | 22 mm | – | 15 mm | zone of inhibition at 2000 µM (Micrococcus luteus [11]): 16 mm; zone of inhibition at 2000 µM (Staphylococcus aureus [22]): 14 mm; zone of inhibition at 2000 µM (Staphylococcus aureus [27]): 23 mm |
